Results taken from PubChem BioAssay AID504767 (Southern Research Specialized Biocontainment Screening …, 2011).
The source made the active and inactive calls.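 The calls were made as follows: active = target-selective compounds that prevent over 30% of T7 phage killing of the bacteria in the dose series; inactive = the rest.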

Assay: T7 phage susceptibility of EV36 E. coli – EV36 strain, set 4, selectivity assay for bacterial capsule biogenesis inhibitors, dose response (AID 504767)
Conditions: series mostly up to 100 µM; bacterial growth OD600 3 h p.i., % of EV36+DMSO+T7 control (lower = more lysis): at the top concentration
Outline: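 Test system: E. coli EV36 (K1:K-12 hybrid) | Medium: LB broth, overnight culture diluted 1:100 | Signal: Optical density at 600 nm, before and after phage | Reagent: T7 bacteriophage | Schedule: 1.5 h compound at 37 °C, read 3 h post-infection | Compound dosing: Concentration series from 100 µM down to 0.39 µM, 1% DMSO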

Row | SMILES | bacterial growth OD600 3 h p.i., % of EV36+DMSO+T7 control (lower = more lysis)
1 | O=C(Nc1nc2ccc(F)cc2s1)c1ccccn1 | 105% (inactive)
2 | Cc1cc(C)c2nc(NC(=O)c3ccccn3)sc2c1 | 37% (inactive)
3 | O=C(Nc1nc2c(F)cc(F)cc2s1)c1ccccc1 | 103% (inactive)
4 | O=C(Nc1nc2ccccc2s1)c1cccnc1 | 93% (inactive)
5 | O=C(Nc1nc2c(F)cc(F)cc2s1)c1cccnc1 | 100% (inactive)
6 | O=C(Nc1nc2c(F)cccc2s1)c1ccccn1 | 100% (inactive)
7 | O=C(Nc1nc2ccccc2s1)c1ccncc1 | 118% (inactive)
8 | O=C(Nc1nc2c(F)cc(F)cc2s1)c1ccncc1 | 93% (inactive)
9 | O=C(Nc1nc2c(Cl)cc(Cl)cc2s1)c1ccccn1 | 101% (inactive)
